From PubChem BioAssay
A selection: hits, their analogues and other compounds. The true share with any hit is near 2.8%.
EP2 antag – blocks the human prostaglandin E2 receptor EP2. P43116. C6 glioma cells expressing human EP2, cAMP TR-FRET; cells stimulated with saturating PGE2. inhibition, % at 25 µM. 260,000 compounds, 0.52% hits. AID 1422;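 active means percent inhibition above 40 after rounding to a whole number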;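 further: rat C6 glioma host cells with rolipram phosphodiesterase inhibitor present; the protocol text gives 20 µM as final concentration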
NPY1 pot ag – human NPY-Y1 potentiation or agonism, primary screen | AID 1304 | P25929 | 220,000 compounds, 0.37% hits | activation, % at 3.6 µM | NPY-Y1 expressing cells, potentiator/agonist activation; in the data active means activation above about 33%, passing the limit was not always enough;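 further: cells stimulated with NPY at EC10 then isoproterenol at EC100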
Target sequence (P25929 whole entry, looked up): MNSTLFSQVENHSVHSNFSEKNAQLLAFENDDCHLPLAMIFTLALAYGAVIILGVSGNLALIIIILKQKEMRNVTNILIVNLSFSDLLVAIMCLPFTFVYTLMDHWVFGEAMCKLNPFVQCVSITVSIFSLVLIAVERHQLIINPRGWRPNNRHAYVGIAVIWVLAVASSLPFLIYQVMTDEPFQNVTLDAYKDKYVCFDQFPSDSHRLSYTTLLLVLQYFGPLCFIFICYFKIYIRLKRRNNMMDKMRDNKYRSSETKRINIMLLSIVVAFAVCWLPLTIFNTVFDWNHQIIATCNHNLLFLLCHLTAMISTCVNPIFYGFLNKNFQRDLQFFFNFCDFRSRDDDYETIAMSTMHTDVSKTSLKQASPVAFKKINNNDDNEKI
NPY Y2 blocker – NPY-Y2 (human) receptor antagonism. P49146. NPY-Y2 expressing cells, antagonist mode. inhibition, % at 2.7 µM. 140,000 compounds, 0.99% hits. AID 793
NPY2 pot ag – human NPY-Y2 potentiation or agonism, primary screen; P49146; 220,000 compounds, 0.45% hits; cells expressing NPY-Y2, potentiator/agonist read-out; activation, % at 3.6 µM; AID 1359; in the data active means activation above about 27%;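 further: cells stimulated with NPY near EC25 plus isoproterenol at EC100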
EP2 modulator – modulates human prostaglandin E2 receptor EP2 signaling. EP2-expressing cells, cAMP HTRF FRET, PGE2 co-stimulation. AID 940. P43116. induction, % at 25 µM. 260,000 compounds, 0.83% hits;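 active means compounds whose cAMP rise, as percent of the full-agonist control response, exceeds 60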;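 further: rat C6 glioma line stably carrying human EP2 under a CMV promoter; the protocol text gives 20 µM as final concentration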
NPY-Y1 antag – blocks the human neuropeptide Y Y1 receptor; 200,000 compounds, 1% hits; inhibition, % at 3.6 µM; HEK293-CNG Y1 cells, membrane potential fluorescence; NPY at EC95, then isoproterenol;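 active means inhibition above the campaign mean inhibition of all tested compounds plus 3 SD, cut at about 20% in these data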
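Material: Y1- and CNG-channel-expressing HEK293 cells / Probe or stimulus: NPY 25 nM then isoproterenol 1 µM plus Ro 20-1724 25 µM / Doses: 3.6 µM single dose, DMSO 0.4% / Schedule: compound incubation 1 h at room temperature, readout 45 min post-stimulation / Signal: membrane potential fluorescence / Benchmarks: isoproterenol-only wells as full block versus NPY-plus-isoproterenol wells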
NPY1 antag conf – human NPY-Y1 antagonism, confirmation | shares compounds with NPY-Y1 antag | HEK293-CNG NPY-Y1, membrane potential fluorescence, cAMP; NPY challenge against isoproterenol-raised cAMP | inhibition, % at 3.6 µM | 1,200 compounds, 21% hits | AID 1254; in the data active means inhibition above about 20%
NPY2 antag ctr – counter-screen for NPY-Y1 antagonists: human NPY-Y2 antagonism. shares compounds with NPY-Y1 antag. 1,200 compounds, 28% hits. AID 1255. inhibition, % at 3.6 µM. HEK293 NPY-Y2 CNG membrane potential fluorescence; cells given NPY, then isoproterenol
Numbers stand for hits; - = inactive; . = no result given; ! = repeats disagree. Unless noted, no stated cut-off is given here; in the data, active means inhibition above about 17%; inactive means the rest.

SMILES	EP2 antag	NPY1 pot ag	NPY Y2 blocker	NPY2 pot ag	EP2 modulator	NPY-Y1 antag	NPY1 antag conf	NPY2 antag ctr
CCOC(=O)c1[nH]c(C)c(C(=O)N2CCc3ccccc32)c1C	-	-	-	-	-	32	-	-
COc1ccc(CCNc2nc(N3CCOCC3)nc(N3CCOCC3)n2)cc1OC	-	-	-	-	-	-	.	.
COc1ccc(C(=O)C2CCCN(Cc3cccn3-c3ccccn3)C2)c(OC)c1 (configuration not stated)	-	-	.	-	-	27	21	18
COCC(=O)NC(c1ccc(F)c(F)c1)c1nccn1C (configuration not stated)	-	.	.	.	-	.	.	.
Cc1cccc(NC(=O)C2CC(=O)OC23CCCCC3)c1 (configuration not stated)	-	-	-	-	-	-	.	.
COc1cc(C(=O)N/N=C/c2sccc2C)cc(OC)c1OC	-	-	.	-	-	50	-	-
Cc1cccn2c(CN[C@@H]3CCCC[C@H]3c3ccccc3)c(C(=O)N3CCOCC3)nc12	-	-	.	-	-	26	-	-
CCN1CC23C=CC(O2)C(C(=O)NC2(c4ccc(F)cc4)CCCC2)C3C1=O (configuration not stated)	-	.	.	.	-	.	.	.
O=C(CCc1ccccn1)NC1CCCc2c1cnn2-c1ccc(F)cc1F (configuration not stated)	-	-	.	-	-	-	.	.
COc1ccc2nc(N=Nc3ccc(N(C)C)cc3)sc2c1	.	-	-	-	-	-	.	.
COc1cccc(NC(=O)c2ccccc2-c2nc(-c3ccc(F)cc3)no2)c1	-	-	-	-	-	22	-	-
CN1CCN(c2ccccc2NC(=O)COc2ccccc2)CC1	-	-	-	-	-	21	-	-
Cc1cc(C(C)(C)C)oc1C(=O)N(CC(=O)NC1CCCC1)c1ccc(F)cc1	-	-	-	-	-	27	-	-
O=C(NCc1ccco1)C(c1ccccc1)N(C(=O)Cc1cccs1)c1ccccc1F (configuration not stated)	-	-	-	-	-	22	-	-
COc1cccc(C2=NOC(C(=O)NCc3ccccc3)C2)c1 (configuration not stated)	.	-	-	-	-	45	-	28
COc1ccc(OC)c(Nc2cc(-c3ccccc3)nc(N)n2)c1	-	-	-	-	-	42	-	-
Cc1cc(C)c(NC(=O)c2ccccn2)c(C)c1	-	.	.	.	-	.	.	.
CCC(C(=O)OC)n1cnc2sc3c(c2c1=O)CCC(C)C3 (configuration not stated)	-	.	.	.	-	.	.	.
O=C(COC(=O)c1cc(NS(=O)(=O)c2cccs2)ccc1O)Nc1ccccc1	-	-	.	-	-	.	.	.
Cn1c(N2CCC(C(=O)Nc3cccnc3)CC2)nc2ccccc21	.	.	.	.	-	.	.	.
Cc1c(C)n(Cc2ccccc2)c2ccc(C(=O)OCCCN(C)C)cc12	-	-	.	-	-	22	29	37
CC[C@@H](Cn1nc(-c2cccs2)oc1=O)NC(=O)C1CCN(S(C)(=O)=O)CC1	-	.	.	.	-	.	.	.
FC(F)(F)c1cc(-c2ccccc2)nc(-n2cncn2)n1	-	-	-	-	-	-	.	.
CCCCNC(=O)c1sc2nc(C)cc(COC)c2c1-n1cccc1	.	-	-	-	-	21	-	-
Cc1ccc(C2C(C(=O)c3cccs3)=C(O)C(=O)N2c2nnc(C)s2)cc1 (configuration not stated)	-	-	.	-	-	27	31	21
Cc1nn(-c2ccccc2)c2c1C(c1ccncc1)C(C#N)=C(N)O2 (configuration not stated)	-	-	-	-	-	-	.	.
CCOc1ccc(-c2cc(CCCC(=O)Nc3cccc(OC)c3)no2)cc1	-	-	-	-	-	21	-	21
CCOc1ccccc1NC(=O)c1sc(NC(=O)CC)c(C(=O)OC)c1C	-	.	.	.	-	.	.	.
CCNC(=S)N(Cc1ccc(OC)cc1)Cc1cc2c(C)cc(C)cc2[nH]c1=O	-	.	.	.	-	.	.	.
